Values joined by “and” are separate entries in the source; they are usually repeats but may differ in a detail not shown here. Identical values can stand only once. Square brackets hold non-standard residues; d marks the D form. Peptide text beside a SMILES is read from it. * marks the point of attachment. Phe(4-N(CH2CH2Cl)2) = N[C@@H](Cc1ccc(N(CCCl)CCCl)cc1)C(=O)O; Tyr(Nα,Nα-allyl2) = C=CCN(CC=C)[C@@H](Cc1ccc(O)cc1)C(=O)*; Aib = CC(C)(N)C(=O)O

One may read the inhibition as the drop in the measured response relative to a control, in per cent.

In test [1] the target is Kappa-type opioid receptor (Cavia porcellus) (UniProt P41144). Particulars: 1 uM.
Sequence of Kappa-type opioid receptor (Cavia porcellus) (P41144 whole entry): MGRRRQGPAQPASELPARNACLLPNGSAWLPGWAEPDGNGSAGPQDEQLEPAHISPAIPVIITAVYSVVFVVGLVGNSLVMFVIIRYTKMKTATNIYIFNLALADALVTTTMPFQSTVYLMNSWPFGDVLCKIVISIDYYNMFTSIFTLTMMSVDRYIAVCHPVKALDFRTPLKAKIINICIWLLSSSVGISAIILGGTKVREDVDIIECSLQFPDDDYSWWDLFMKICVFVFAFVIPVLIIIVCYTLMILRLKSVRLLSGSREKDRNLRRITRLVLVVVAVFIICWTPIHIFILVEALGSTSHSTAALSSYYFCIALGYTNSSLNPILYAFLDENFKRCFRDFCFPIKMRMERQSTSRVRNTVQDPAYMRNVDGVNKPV
In test [2] the target is Mu-type opioid receptor (Cavia porcellus) (UniProt P97266). As to conditions: 1 uM.
Sequence of Mu-type opioid receptor (Cavia porcellus) (P97266 whole entry): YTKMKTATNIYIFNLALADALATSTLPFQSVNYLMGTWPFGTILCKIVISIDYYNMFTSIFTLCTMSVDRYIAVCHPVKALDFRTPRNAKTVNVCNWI
Test [3] is filed under the species Cavia porcellus. The experiment in a line: (§1) Reversible opioid agonist activity in the electrically stimulated guinea pig ileum(GPI) at 1 uM concentration (Exp 1). As to conditions: Cavia porcellus, Ileum. It counts as functional.
For test [4], the species on record is Mus musculus. The experiment in a line: (§2) Reversible opioid agonist activity in the electrically stimulated mouse vas deferens(MVD) at 1 uM concentration. It counts as functional.
Test [5] addresses Delta-type opioid receptor (Mus musculus) (UniProt P32300). The experiment in a line: Ratio of IC50 of DADLE (agonist) after 10 min of incubation along with compound (antagonist) and IC50 of agonist in the absence of compound for delta opioid receptor at 1 uM in MVD assay. It counts as functional. The method, boiled down:
(§3)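 Reversible antagonism was measured in electrically stimulated isolated tissue (MVD or GPI) with the antagonist present. Agonists were morphine (μ), ethylketazocine (κ) and DADLE (δ). The value is the agonist IC50 with antagonist divided by the IC50 without it, i.e. the fold rightward shift of the agonist dose-response curve. Mean ± SEM, n = 3 unless otherwise noted.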

The species entered for test [6] is Cavia porcellus. The experiment in a line: (§4) Reversible opioid agonist activity in the electrically stimulated guinea pig ileum(GPI) at 1 uM concentration (Exp 2).
Test [7] concerns the target Kappa-type opioid receptor (Cavia porcellus) (UniProt P41144). The experiment in a line: Ratio of IC50 of ethylketazocine (agonist) after 10 min of incubation along with compound (antagonist) and IC50 of agonist in absence of compound for kappa opioid receptor at 1 uM in GPI assay (Exp 1). It counts as functional. An outline of the steps:
as §3

Test [8] deals with Mu-type opioid receptor (Homo sapiens) (UniProt P35372). The experiment in a line: Ratio of IC50 of […] (agonist) after 10 min of incubation along with compound (antagonist) and IC50 of agonist in absence of compound for mu opioid receptor at 1 uM in MVD assay. It counts as functional. As to conditions: Mus musculus. An outline of the steps:
as §3

For test [9], the target named is Mu-type opioid receptor (Cavia porcellus) (UniProt P97266). Description: Ratio of IC50 of […] (agonist) after 10 min of incubation along with compound (antagonist) and IC50 of agonist in absence of compound for mu opioid receptor at 1 uM in GPI assay (Exp 2). It counts as functional. An outline of the steps: as §3
The species named for test [10] is Cavia porcellus. Description: Reversible opioid agonist activity in the electrically stimulated guinea pig ileum(GPI) at 1 uM concentration (Experiment 2).
Test [11] is filed under the species Cavia porcellus. The experiment in a line: Reversible opioid agonist activity in the electrically stimulated guinea pig ileum(GPI) at 1 uM concentration (Experiment 1).
Test [12] has as its target T1, Opioid receptor (Mus musculus) (UniProt P42866+P32300+P33534). The experiment in a line: Reversible opioid agonist activity in the electrically stimulated mouse vas deferens(MVD) at 10 uM of concentration. It counts as functional.
For test [13], the target named is Mu-type opioid receptor (Cavia porcellus) (UniProt P97266). The experiment in a line: Ratio of IC50 of […] (agonist) after 10 min of incubation along with compound (antagonist) and IC50 of agonist in absence of compound for Opioid receptor mu 1 at 1 uM in GPI assay. It counts as functional. The method, boiled down:
as §3

Test [14] has as its target Mu-type opioid receptor (Mus musculus) (UniProt P42866). Description: Ratio of IC50 of […] (agonist) after 10 min of incubation along with compound (antagonist) and IC50 of agonist in absence of compound for Opioid receptor mu 1 at 1 uM in MVD assay. It counts as functional. The method, boiled down:
as §3

For test [15], the species on record is Mus musculus. The experiment in a line: Ratio of IC50 of DADLE (agonist) expossed to the compound for 10 min and then washed 30 times to Ratio of IC50 of morphine (agonist) prior to exposure to compound. It counts as functional. An outline of the steps:
(§5)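 Irreversible antagonism was measured in isolated tissue. The tissue was exposed to the compound for 10 min (30 min in some cases), then washed 30 times with fresh buffer to remove non-covalently bound ligand. Agonist IC50 was then redetermined. The ratio is this post-wash IC50 over the agonist IC50 in the same tissue before exposure. Mean ± SEM, n = 3 unless otherwise noted.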

For test [16], the target named is T2, Opioid receptors; mu/kappa/delta (Homo sapiens) (UniProt P41145+P41143+P35372). The test is described as §4. It counts as functional, tissue-based. Particulars: Cavia porcellus, target entry is the homologue from another species.
T2 sequence (P35372 whole entry, looked up): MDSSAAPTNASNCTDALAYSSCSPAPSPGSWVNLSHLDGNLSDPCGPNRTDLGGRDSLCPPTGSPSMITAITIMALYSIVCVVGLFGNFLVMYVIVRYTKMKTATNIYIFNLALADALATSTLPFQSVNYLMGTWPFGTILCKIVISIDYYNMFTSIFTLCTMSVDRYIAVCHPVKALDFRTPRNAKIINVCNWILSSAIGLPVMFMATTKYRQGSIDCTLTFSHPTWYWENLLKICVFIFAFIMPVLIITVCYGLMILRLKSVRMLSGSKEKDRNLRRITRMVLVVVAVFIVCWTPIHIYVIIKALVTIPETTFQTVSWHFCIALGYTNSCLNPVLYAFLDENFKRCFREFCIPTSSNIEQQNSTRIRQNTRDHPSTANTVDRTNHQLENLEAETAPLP
T2 sequence (P41143 whole entry, looked up): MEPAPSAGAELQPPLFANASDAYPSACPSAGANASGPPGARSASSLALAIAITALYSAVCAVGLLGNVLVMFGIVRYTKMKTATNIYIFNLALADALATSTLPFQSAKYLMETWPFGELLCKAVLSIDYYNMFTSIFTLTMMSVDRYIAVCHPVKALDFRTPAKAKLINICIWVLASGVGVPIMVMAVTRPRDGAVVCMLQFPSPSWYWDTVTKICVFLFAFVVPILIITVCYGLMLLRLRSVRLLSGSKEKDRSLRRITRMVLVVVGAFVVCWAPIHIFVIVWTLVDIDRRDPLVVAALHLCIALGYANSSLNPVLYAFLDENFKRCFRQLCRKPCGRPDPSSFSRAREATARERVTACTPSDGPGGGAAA
T2 sequence (P41145 whole entry, looked up): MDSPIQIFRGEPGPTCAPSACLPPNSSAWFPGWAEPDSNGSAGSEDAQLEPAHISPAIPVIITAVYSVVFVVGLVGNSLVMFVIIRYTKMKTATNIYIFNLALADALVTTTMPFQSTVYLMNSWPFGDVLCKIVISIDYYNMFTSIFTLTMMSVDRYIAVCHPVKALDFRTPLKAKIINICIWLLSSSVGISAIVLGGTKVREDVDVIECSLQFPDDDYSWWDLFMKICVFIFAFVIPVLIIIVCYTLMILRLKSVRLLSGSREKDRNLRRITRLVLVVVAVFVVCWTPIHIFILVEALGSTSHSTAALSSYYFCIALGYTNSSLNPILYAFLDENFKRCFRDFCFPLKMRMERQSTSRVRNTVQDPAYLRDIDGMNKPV
Test [17] deals with T2, Opioid receptors; mu/kappa/delta (Homo sapiens). The description is as §1. It counts as functional, tissue-based. As to conditions: Cavia porcellus, target entry is the homologue from another species.
For test [18], the species on record is Mus musculus. The experiment in a line: Ratio of IC50 of morphine (agonist) expossed to the compound for 10 min and then washed 30 times to Ratio of IC50 of morphine (agonist) prior to exposure to compound. It counts as functional. The method, boiled down:
as §5

Test [19] addresses T1, Opioid receptor (Mus musculus). The description is as §2. It counts as functional.
For test [20], the target named is Delta-type opioid receptor (Mus musculus) (UniProt P32300). Description: Ratio of IC50 of DADLE (agonist) after 10 min of incubation along with compound (antagonist) and IC50 of agonist in the absence of compound for Opioid receptor delta 1 at 1 uM in MVD assay. It counts as functional. An outline of the steps:
as §3

For test [21], the target named is Kappa-type opioid receptor (Cavia porcellus) (UniProt P41144). Description: Ratio of IC50 of ethylketazocine (agonist) after 10 min of incubation along with compound (antagonist) and IC50 of agonist in absence of compound for Opioid receptor kappa 1 at 1 uM in GPI assay. It counts as functional. The method, boiled down:
as §3

For test [22], the target named is Delta-type opioid receptor (Mus musculus) (UniProt P32300). Description: Ratio of IC50 of DADLE (agonist) after 10 min of incubation along with compound (antagonist) and IC50 of agonist in the absence of compound for Opioid receptor delta 1 at 10 uM in MVD assay. It counts as functional. An outline of the steps: as §3
Sequence of Delta-type opioid receptor (Mus musculus) (P32300 whole entry): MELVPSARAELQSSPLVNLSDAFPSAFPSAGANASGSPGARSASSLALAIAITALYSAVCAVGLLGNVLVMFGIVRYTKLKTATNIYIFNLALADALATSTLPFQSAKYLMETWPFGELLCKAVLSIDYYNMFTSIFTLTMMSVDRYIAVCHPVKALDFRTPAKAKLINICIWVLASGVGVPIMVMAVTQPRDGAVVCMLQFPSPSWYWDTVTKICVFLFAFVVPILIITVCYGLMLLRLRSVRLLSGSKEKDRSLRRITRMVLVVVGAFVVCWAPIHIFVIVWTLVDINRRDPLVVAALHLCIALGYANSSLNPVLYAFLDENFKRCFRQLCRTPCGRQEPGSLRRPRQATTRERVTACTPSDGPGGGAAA
Test [23] has as its target Kappa-type opioid receptor (Cavia porcellus) (UniProt P41144). The experiment in a line: Ratio of IC50 of ethylketazocine (agonist) after 10 min of incubation along with compound (antagonist) and IC50 of agonist in absence of compound for Opioid receptor kappa 1 at 1 uM in GPI assay (Exp 1). It counts as functional. The method, boiled down: as §3
Test [24] shares this target. Description: Ratio of IC50 of ethylketazocine (agonist) after 10 min of incubation along with compound (antagonist) and IC50 of agonist in absence of compound for Opioid receptor kappa 1 at 1 uM in GPI assay (Exp 2). It counts as functional. The method, boiled down:
as §3

Test [25] addresses T2, Opioid receptors; mu/kappa/delta (Homo sapiens). The experiment in a line: Reversible opioid agonist activity in the electrically stimulated guinea pig ileum(GPI) at 1 uM concentration (exp 2). It counts as functional, tissue-based. Particulars: Cavia porcellus, target entry is the homologue from another species.
In test [26] the target is Mu-type opioid receptor (Cavia porcellus) (UniProt P97266). Description: Ratio of IC50 of […] (agonist) after 10 min of incubation along with compound (antagonist) and IC50 of agonist in absence of compound for Opioid receptor mu 1 at 1 uM in GPI assay (exp 2). It counts as functional. An outline of the steps:
as §3

Test [27] has the same target. Description: Ratio of IC50 of […] (agonist) after 10 min of incubation along with compound (antagonist) and IC50 of agonist in absence of compound for Opioid receptor mu 1 at 1 uM in GPI assay (exp 1). It counts as functional. The method, boiled down:
as §3

Test [28] is filed under the species Mus musculus. The experiment in a line: Ratio of IC50 of DADLE (agonist) exposed to the compound for 10 min and then washed 30 times to Ratio of IC50 of morphine (agonist) prior to exposure to compound. It counts as functional. The method, boiled down:
as §5

Test [29] has as its target T2, Opioid receptors; mu/kappa/delta (Homo sapiens). The experiment in a line: Reversible opioid agonist activity in the electrically stimulated guinea pig ileum(GPI) at 1 uM concentration (exp 1). It counts as functional, tissue-based. Particulars: Cavia porcellus, target entry is the homologue from another species.

T1 sequence (P32300 whole entry, looked up): as the sequence (P32300 whole entry) above
T1 sequence (P33534 whole entry, looked up): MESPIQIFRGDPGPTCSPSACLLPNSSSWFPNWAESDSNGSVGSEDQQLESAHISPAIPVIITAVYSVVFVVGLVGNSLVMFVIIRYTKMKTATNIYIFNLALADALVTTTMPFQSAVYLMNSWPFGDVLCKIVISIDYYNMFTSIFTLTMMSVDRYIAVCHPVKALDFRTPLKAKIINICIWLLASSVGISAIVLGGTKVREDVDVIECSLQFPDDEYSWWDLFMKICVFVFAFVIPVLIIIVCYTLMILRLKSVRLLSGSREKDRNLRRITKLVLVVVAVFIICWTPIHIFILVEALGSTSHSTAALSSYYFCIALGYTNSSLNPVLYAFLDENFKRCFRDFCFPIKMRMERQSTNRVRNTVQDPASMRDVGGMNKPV
T1 sequence (P42866 whole entry, looked up): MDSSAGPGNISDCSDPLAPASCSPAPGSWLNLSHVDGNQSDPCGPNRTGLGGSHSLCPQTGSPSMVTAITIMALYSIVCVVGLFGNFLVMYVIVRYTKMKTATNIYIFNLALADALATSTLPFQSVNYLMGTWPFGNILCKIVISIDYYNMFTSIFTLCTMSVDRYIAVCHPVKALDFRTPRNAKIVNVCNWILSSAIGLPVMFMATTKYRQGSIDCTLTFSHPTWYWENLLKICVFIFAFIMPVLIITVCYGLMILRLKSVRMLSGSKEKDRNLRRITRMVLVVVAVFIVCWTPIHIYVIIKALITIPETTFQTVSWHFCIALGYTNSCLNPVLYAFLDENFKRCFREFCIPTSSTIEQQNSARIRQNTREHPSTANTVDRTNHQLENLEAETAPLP
Sequence of Mu-type opioid receptor (Homo sapiens) (P35372 whole entry): as the sequence (P35372 whole entry, looked up) above
Sequence of Mu-type opioid receptor (Mus musculus) (P42866 whole entry): as the sequence (P42866 whole entry, looked up) above

Turning to `C=CCN(CC=C)[C@@H](Cc1ccc(O)cc1)C(=O)NCC(=O)NCC(=O)N[C@@H](Cc1ccccc1)C(=O)N[C@@H](CC(C)C)C(=O)O` ({Tyr(Nα,Nα-allyl2)}-GGFL-OH), the IC50 ratio in test [1] is 1.1; in test [2] it was 0.8; in test [5], 2.7; in [7], 0.6; in [8] it was 0.8; in test [9], 1.1. The inhibition at 1 µM was -6.7% in the test filed under Cavia porcellus [3], 10% in the test listed under Mus musculus [4] and 0% in the test listed under Cavia porcellus [6].

With `C=CCN(CC=C)[C@@H](Cc1ccc(O)cc1)C(=O)NCC(=O)NCC(=O)N[C@@H](Cc1ccc(N(CCCl)CCCl)cc1)C(=O)N[C@@H](CC(C)C)C(=O)O` ({Tyr(Nα,Nα-allyl2)}-GG[Phe(4-N(CH2CH2Cl)2)]L-OH), the IC50 ratio in [2] is 0.6; in [5], 1.2; in test [8] it was 1.1; in [9], 1.1 and 1. In addition, the inhibition at 1 µM in the test filed under Mus musculus [4] is 4.2%; in the test filed under Cavia porcellus [10], 10%; in the test listed under Cavia porcellus [11], 23%.

Take `C=CCN(CC=C)[C@@H](Cc1ccc(O)cc1)C(=O)NC(C)(C)C(=O)NC(C)(C)C(=O)N[C@@H](Cc1ccccc1)C(=O)N[C@@H](CC(C)C)C(=O)O` ({Tyr(Nα,Nα-allyl2)}-[Aib][Aib]FL-OH): the inhibition in test [12] amounted to 15.8%; in test [16], 37.8%; in test [17] it was 16.2%; in test [19] it was 8.4%. Moreover, the IC50 ratio was 0.5 and 0.6 in [13]; 0.8 in [14]; 5.5 in the test filed under Mus musculus [15]; 0.8 in the test listed under Mus musculus [18]; 15.6 in test [20]; 0.7 and 0.9 in test [21]. For the same compound, the IC50 ratio in test [22] was determined as 147.

Turning to `C=CCN(CC=C)[C@@H](Cc1ccc(O)cc1)C(=O)NC(C)(C)C(=O)NC(C)(C)C(=O)N[C@@H](Cc1ccc(N(CCCl)CCCl)cc1)C(=O)N[C@@H](CC(C)C)C(=O)O` ({Tyr(Nα,Nα-allyl2)}-[Aib][Aib][Phe(4-N(CH2CH2Cl)2)]L-OH), the IC50 ratio in test [23] was 0.3; in [24] it was 0.6; in test [14], 2.2; in [26], 1; in [27], 0.6; in the test listed under Mus musculus [28], 2.9. For the same compound, the IC50 ratio was determined as 3 in the test listed under Mus musculus [18], 5 in [20] and 19.4 in [22]. Further, the inhibition in test [12] was 16.8%; in test [25] it was 14.7%; in [29], 8.1%; in [19], 20.6%.
